Data from ChEMBL document CHEMBL5329163, “N-Acylsulfonamide: a valuable moiety to design new sulfa drug analogues” (RSC Med Chem, 2023).
≈ marks a conversion by molar mass, not a printed value. Blank lines part the entries; values can stand above or below the compound they belong to. Calls of active or inactive are those of the source. No cut-off for these calls is given here.

Tests used:
[1] = system: Escherichia coli; assay: Antibacterial activity against Escherichia coli ATCC 8739 assessed as inhibition of bacterial growth incubated for 24 hrs by resazurin dye based broth microdilution method; type: functional
Procedure, shortened: (§1)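 CLSI broth microdilution in cation-adjusted Mueller Hinton broth, pH 7.4 (±0.2). Compounds dissolved in DMSO at 25.6 mg mL⁻¹ (stock), diluted to 1–256 µg mL⁻¹. Inoculum 5 × 10⁵ CFU mL⁻¹ final; 24 h at 37 °C, static. Resazurin 0.015% then added, 2–4 h more; wells staying blue read as above MIC. Sulfacetamide reference.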

[2] = system: Pseudomonas aeruginosa; assay: Antibacterial activity against Pseudomonas aeruginosa ATCC 27853 assessed as inhibition of bacterial growth incubated for 24 hrs by resazurin dye based broth microdilution method; type: functional; procedure, shortened: as §1
[3] = system: Bacillus subtilis; assay: Antibacterial activity against Bacillus subtilis ATCC 6051 assessed as inhibition of bacterial growth incubated for 24 hrs by resazurin dye based broth microdilution method; type: functional; procedure, shortened: as §1
[4] = system: Staphylococcus aureus; assay: Antibacterial activity against Staphylococcus aureus CIP 107093 assessed as inhibition of bacterial growth incubated for 24 hrs by resazurin dye based broth microdilution method; type: functional; procedure, shortened: as §1
[5] = system: Escherichia coli; assay: Antibiofilm activity against Escherichia coli ATCC 8739 assessed as inhibition of biofilm formation at 0.5 times of MIC by crystal violet staining based analysis relative to control; type: functional
Procedure, shortened: (§2)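 Overnight cultures inoculated into fresh LB with compound at ½ MIC and grown 24 h at 37 °C, static. Growth read at 580 nm. Medium discarded, wells rinsed with distilled water, stained with 0.1% crystal violet, dye solubilized in 30% acetic acid, OD 595 nm; uninoculated-control staining subtracted. At least three independent replicates, mean ± SEM; one-way ANOVA with Dunnett test.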

[6] = system: Pseudomonas aeruginosa; assay: Antibiofilm activity against Pseudomonas aeruginosa ATCC 27853 assessed as inhibition of biofilm formation at 0.5 times of MIC by crystal violet staining based analysis relative to control; type: functional; procedure, shortened: as §2
[7] = system: HaCaT; assay: Cytotoxicity against human HaCaT cells incubated for 24 hrs by CyQuant LDH assay; type: toxicity, cell-based
Procedure, shortened: (§3)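 HaCaT (10% FCS) or Caco-2 (20% FCS) grown in DMEM with 1% penicillin–streptomycin, 37 °C, 5% CO₂. Seeded in 24-well plates, grown 72 h, rinsed with PBS, then exposed 24 h to compounds at MIC and ½ MIC in fresh DMEM. LDH release measured. Untreated and damaged-cell controls; two independent assays, at least 2 replicates, mean ± SEM.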

[8] = system: Caco-2; assay: Cytotoxicity against human Caco-2 cells incubated for 24 hrs by CyQuant LDH assay; type: toxicity, cell-based; conditions: caco-2, 24 h; procedure, shortened: as §3
[9] = system: Escherichia coli; assay: Antibacterial activity against Escherichia coli ATCC 8739 assessed as inhibition of bacterial growth at 1 to 256 ug/ml incubated for 24 hrs by resazurin dye based broth microdilution method; type: functional, organism-based; conditions: dose 1-256 µg/ml; procedure, shortened: as §1
[10] = system: Pseudomonas aeruginosa; assay: Antibacterial activity against Pseudomonas aeruginosa ATCC 27853 assessed as inhibition of bacterial growth at 1 to 256 ug/ml incubated for 24 hrs by resazurin dye based broth microdilution method; type: functional, organism-based; conditions: dose 1-256 µg/ml; procedure, shortened: as §1
[11] = system: Bacillus subtilis; assay: Antibacterial activity against Bacillus subtilis ATCC 6051 assessed as inhibition of bacterial growth at 1 to 256 ug/ml incubated for 24 hrs by resazurin dye based broth microdilution method; type: functional, organism-based; conditions: dose 1-256 µg/ml; procedure, shortened: as §1
[12] = system: Staphylococcus aureus; assay: Antibacterial activity against Staphylococcus aureus CIP 107093 assessed as inhibition of bacterial growth at 1 to 256 ug/ml incubated for 24 hrs by resazurin dye based broth microdilution method; type: functional, organism-based; conditions: dose 1-256 µg/ml; procedure, shortened: as §1

SMILES: CC(=O)Nc1ccc(S(=O)(=O)NC(=O)c2ccc([N+](=O)[O-])cc2)cc1
- Activity [9]: inactive
- Activity [10]: inactive
- Activity [11]: inactive
- Activity [12]: inactive

SMILES: COc1ccccc1C(=O)NS(=O)(=O)c1ccc(NC(C)=O)cc1
- Activity [9]: inactive
- Activity [10]: inactive
- Activity [11]: inactive
- Activity [12]: inactive

SMILES: CC(=O)Nc1ccc(S(=O)(=O)NC(=O)c2ccc(Cl)cc2Cl)cc1
- Activity [9]: inactive
- Activity [10]: inactive
- Activity [11]: inactive
- Activity [12]: inactive

SMILES: CC(=O)Nc1ccc(S(=O)(=O)NC(=O)c2ccccc2)cc1
- Activity [9]: inactive
- Activity [10]: inactive
- Activity [11]: inactive
- Activity [12]: inactive

SMILES: CC(=O)Nc1ccc(S(=O)(=O)NC(=O)c2ccc(C(F)(F)F)cc2)cc1
- Activity [9]: inactive
- Activity [10]: inactive
- Activity [11]: inactive
- Activity [12]: inactive

SMILES: CC(=O)Nc1ccc(S(=O)(=O)NC(C)=O)cc1
- Activity [9]: inactive
- Activity [10]: inactive
- Activity [11]: inactive
- Activity [12]: inactive

SMILES: COc1cccc(C(=O)NS(=O)(=O)c2ccc(NC(C)=O)cc2)c1
- Activity [9]: inactive
- Activity [10]: inactive
- Activity [11]: inactive
- Activity [12]: inactive

SMILES: COc1cc(C(=O)NS(=O)(=O)c2ccc(NC(C)=O)cc2)ccc1[N+](=O)[O-]
- Activity [9]: inactive
- Activity [10]: inactive
- Activity [11]: inactive
- Activity [12]: inactive

SMILES: CC(=O)Nc1ccc(S(=O)(=O)NC(=O)c2cc(F)c(F)c(F)c2)cc1
- Activity [9]: inactive
- Activity [10]: inactive
- Activity [11]: inactive
- Activity [12]: inactive

Continued, in another order:

- MIC [1]: 32 µg/mL (≈ 104 µM)
- MIC [2]: > 256 µg/mL
- MIC [3]: 256 µg/mL (≈ 836 µM)
- MIC [4]: > 256 µg/mL
SMILES: COc1cccc(C(=O)NS(=O)(=O)c2ccc(N)cc2)c1
- inhibition (INH) [5]: 42%
- inhibition (INH) [6]: 23%
- Activity [7]: Non-Toxic
- Activity [8]: Non-Toxic

- MIC [1]: > 256 µg/mL
- MIC [2]: > 256 µg/mL
- MIC [3]: > 256 µg/mL
- MIC [4]: > 256 µg/mL
SMILES: Nc1ccc(S(=O)(=O)NC(=O)c2ccc(Cl)cc2Cl)cc1

- MIC [1]: 32 µg/mL (≈ 116 µM)
- MIC [2]: > 256 µg/mL
- MIC [3]: 128 µg/mL (≈ 463 µM)
- MIC [4]: > 256 µg/mL
SMILES: Nc1ccc(S(=O)(=O)NC(=O)c2ccccc2)cc1 [SULFABENZAMIDE]
- inhibition (INH) [5]: 30%
- inhibition (INH) [6]: 14%
- Activity [7]: Non-Toxic
- Activity [8]: Non-Toxic

- MIC [1]: > 256 µg/mL
- MIC [2]: > 256 µg/mL
- MIC [3]: > 256 µg/mL
- MIC [4]: > 256 µg/mL
SMILES: COc1cc(C(=O)NS(=O)(=O)c2ccc(N)cc2)ccc1[N+](=O)[O-]

- MIC [1]: > 256 µg/mL
- MIC [2]: > 256 µg/mL
- MIC [3]: 256 µg/mL (≈ 797 µM)
- MIC [4]: > 256 µg/mL
SMILES: Nc1ccc(S(=O)(=O)NC(=O)c2ccc([N+](=O)[O-])cc2)cc1

- MIC [1]: 256 µg/mL (≈ 836 µM)
- MIC [2]: > 256 µg/mL
- MIC [3]: 64 µg/mL (≈ 209 µM)
- MIC [4]: 256 µg/mL (≈ 836 µM)
SMILES: COc1ccccc1C(=O)NS(=O)(=O)c1ccc(N)cc1
- Activity [5]: Active
- Activity [6]: Active
- Activity [7]: Non-Toxic
- Activity [8]: Non-Toxic

- MIC [1]: 32 µg/mL (≈ 149 µM)
- MIC [2]: > 256 µg/mL
- MIC [3]: 128 µg/mL (≈ 597 µM)
- MIC [4]: 256 µg/mL (≈ 1190 µM)
SMILES: CC(=O)NS(=O)(=O)c1ccc(N)cc1 [SULFACETAMIDE]
- Activity [7]: Non-Toxic
- Activity [8]: Non-Toxic

- MIC [1]: > 256 µg/mL
- MIC [2]: > 256 µg/mL
- MIC [3]: > 256 µg/mL
- MIC [4]: > 256 µg/mL
SMILES: Nc1ccc(S(=O)(=O)NC(=O)c2cc(F)c(F)c(F)c2)cc1

- MIC [1]: > 256 µg/mL
- MIC [2]: > 256 µg/mL
- MIC [3]: > 256 µg/mL
- MIC [4]: > 256 µg/mL
SMILES: Nc1ccc(S(=O)(=O)NC(=O)c2ccc(C(F)(F)F)cc2)cc1
